Series [1] deals with Enterococcus faecium. In words: Antibacterial activity against Enterococcus faecium ATCC 135562 by broth microdilution method. It is filed as functional. The procedure, abridged:
(§1)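 Compounds dissolved in sterile water at the highest achievable concentration, then serially diluted in Mueller-Hinton II broth per CLSI broth microdilution. Strains grown 6 h in BHI, diluted in MHII to 1 × 10^6 cfu/mL final. Aerobic incubation 37 °C, 24 h; tetracycline internal control; bacteria-only growth controls. MIC = lowest concentration with no visible growth; triplicate.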

For series [2], the system named is Staphylococcus aureus. In words: Antibacterial activity against Staphylococcus aureus ATCC 29213 by broth microdilution method. Format: functional. The procedure, abridged: as §1
Series [3] concerns Escherichia coli. In words: Antibacterial activity against Escherichia coli ATCC 25922 by broth microdilution method.
A short description of series [4]: Chemical stability of the compound in pH 7.4 phosphate buffered saline at 1 ug/ml assessed as compound degradation after 8 weeks. Format: physicochemical. Conditions: buffer, pH 7.4, 1344 h, at 1 µg/mL.
Series [5] has as its system Enterococcus faecalis. Briefly: Antibacterial activity against Enterococcus faecalis ATCC 29212 assessed as inhibition of visible growth after 24 hrs by broth microdilution method. It is filed as functional. The procedure, abridged: as §1
Series [6] deals with Enterococcus faecium. Briefly: Antibacterial activity against Enterococcus faecium 135562 (35C) assessed as inhibition of visible growth after 24 hrs by broth microdilution method. It is filed as functional. The procedure, abridged: as §1
(In broth dilution the organism is exposed to a series of concentrations in liquid medium.)

Series [7] has as its system Staphylococcus aureus. Briefly: Antibacterial activity against Staphylococcus aureus ATCC 29213 assessed as inhibition of visible growth after 24 hrs by broth microdilution method. Format: functional. The procedure, abridged: as §1
In series [8] the test system is Escherichia coli. In words: Antibacterial activity against Escherichia coli ATCC 25922 assessed as inhibition of visible growth after 24 hrs by broth microdilution method. Format: functional. The procedure, abridged:
as §1

Series [9] relates to Pseudomonas aeruginosa. Briefly: Antibacterial activity against Pseudomonas aeruginosa ATCC 27853 assessed as inhibition of visible growth after 24 hrs by broth microdilution method. It is filed as functional. The procedure, abridged:
as §1

Series [10] can be described thus: Hemolytic activity against human erythrocytes measured after 1 hr by microplate reader based spectrophotometric analysis. It is filed as ADME, cell-based, Erythrocyte. The procedure, abridged:
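Heparinized fresh human blood washed three times in PBS pH 7.4 (1000 g, 10 min), resuspended ~20 vol %. Equal volume with 1:2 serial dilutions of compound in PBS, 1 h at 37 °C; PBS and 0.2 vol % Triton X-100 controls. Supernatant diluted 1:60, A350 read. HC50 from three- or four-parameter Hill fit; mean of three replicates.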

Series [11] in a line: Therapeutic index, ratio of HC50 for human erythrocytes to MIC for Staphylococcus aureus ATCC 29213. It is filed as toxicity. Conditions: read-out: TI.
Series [12] in a line: Therapeutic index, ratio of HC50 for human erythrocytes to MIC for Escherichia coli ATCC 25922. Format: toxicity. The conditions noted are these: read-out: TI.
Series [13] relates to Staphylococcus aureus. Briefly: Antibacterial activity against Staphylococcus aureus ATCC 29213 after preincubated with plasma for 6 hrs by broth microdilution method. It is filed as functional, organism-based.
The nature of series [14]: Chemical stability of the compound in pH 1.5 hydrochloride solution at 1 ug/ml assessed as compound degradation after 8 weeks. Format: physicochemical. Conditions: buffer, pH 1.5, 1344 h, at 1 µg/mL.
A short description of series [15]: Chemical stability of the compound in hydrochloride water at 1 ug/ml assessed as compound degradation after 8 weeks. Format: physicochemical. Conditions: buffer, 1344 h, at 1 µg/mL.
Series [16] is described as follows: Retention time of the compound by RP-HPLC analysis. Format: physicochemical. The procedure, abridged:
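RP-HPLC on C18 column (5 µm, 200 × 4.6 mm), 0.5 mL/min; hydrochlorides at 0.5–1 mg/mL in water:2-propanol 70:30, gradient to 10:90 over 40 min, then 20 min at 10:90. Adjusted retention time = instrumental retention time minus hold-up time.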

Series [17] deals with Staphylococcus aureus. In words: Antibacterial activity against linezolid-methicillin-resistant Staphylococcus aureus AOUC 0915 assessed as inhibition of visible growth after 24 hrs by broth microdilution method. Format: functional. The procedure, abridged: (§2)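 Broth microdilution per CLSI: strains grown 6 h in BHI broth, diluted in Mueller-Hinton II broth to 1 × 10^6 cfu/mL, mixed 1:1 with serial dilutions of compound in MHII (compounds dissolved in sterile water); aerobic incubation 37 °C, 24 h. MIC = lowest concentration with no visible growth. Tetracycline internal control; triplicate.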

Series [18] has as its system Escherichia coli. Briefly: Antibacterial activity against gentamicin-colistin-resistant Escherichia coli 288328 assessed as inhibition of visible growth after 24 hrs by broth microdilution method. Format: functional. The procedure, abridged:
as §2

Series [19] can be described thus: Therapeutic index, ratio of HC50 for human erythrocytes to MIC for linezolid-methicillin-resistant Staphylococcus aureus AOUC 0915. It is filed as toxicity. The procedure, abridged:
(§3)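 TI = HC50/MIC. HC50: washed heparinized human erythrocytes (~20 vol % in PBS pH 7.4) mixed 1:1 with 1:2 serial compound dilutions in PBS, 1 h at 37 °C; supernatant A350 read; PBS and 0.2 vol % Triton X-100 as 0 and 100% lysis; HC50 by Hill logistic regression, mean of three replicates.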

The nature of series [20]: Therapeutic index, ratio of HC50 for human erythrocytes to MIC for gentamycin-colistin-resistant Escherichia coli 288328. It is filed as toxicity. The procedure, abridged:
as §3

Series [21] relates to Cell membrane. Briefly: Induction of outer membrane permeabilization in Escherichia coli ATCC 25922 assessed as increase in fluorescence intensity at 8 ug/ml measured every 1 sec for 10 mins by NPN-probe based assay. It is filed as subcellular. Conditions: dose 8.0 µg/ml, in the assay text read “every 0.1 sec” for “every 1 sec”. The procedure, abridged:
(§4)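 Midlog E. coli (6 h growth, 10^8 cells/mL) washed, resuspended in PBS pH 7.2, held at 4 °C, used within 3 h; equilibrated 15 min at 25 °C. NPN 1 µM working plus compound 8 µg/mL working. Fluorescence ex 350/em 420 nm, read every 0.1 s for 10 min; rate constant from exponential rise-to-maximum fit; probe-only, buffer controls.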

Series [22] concerns Cell membrane. In words: Induction of outer membrane permeabilization in gentamycin-colistin resistant Escherichia coli 288328 assessed as increase in fluorescence intensity at 8 ug/ml measured every 1 sec for 10 mins by NPN-probe based assay. Format: subcellular. The conditions noted are these: dose 8.0 µg/ml, in the assay text read “every 0.1 sec” for “every 1 sec”. The procedure, abridged:
as §4

Series [23] concerns Cell membrane. Briefly: Induction of inner membrane permeabilization in Escherichia coli ATCC 25922 assessed as increase in fluorescence intensity at 8 ug/ml measured every 1 sec for 10 mins by PI-probe based assay. It is filed as subcellular. Conditions: dose 8.0 µg/ml, in the assay text read “every 0.1 sec” for “every 1 sec”. The procedure, abridged:
(§5)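 Same washed midlog E. coli suspension (PBS pH 7.2, 10^8 cells/mL, 25 °C after 15 min equilibration). Propidium iodide 15 µM working with compound at 8 µg/mL working. Fluorescence ex 535/em 617 nm every 0.1 s over 10 min; rate constant from exponential rise-to-maximum fit; controls without cells or compound.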

The test system of series [24] is Cell membrane. Briefly: Induction of inner membrane permeabilization in gentamycin-colistin resistant Escherichia coli 288328 assessed as increase in fluorescence intensity at 8 ug/ml measured every 1 sec for 10 mins by PI-probe based assay. Format: subcellular. Conditions: dose 8.0 µg/ml, in the assay text read “every 0.1 sec” for “every 1 sec”. The procedure, abridged:
as §5

The subject of series [25] is Cell membrane. In words: Induction of outer membrane permeabilization in Escherichia coli ATCC 25922 assessed as rate constant by measuring NPN uptake at 8 ug/ml measured every 1 sec for 10 mins. It is filed as subcellular. Conditions: dose 8.0 µg/ml, in the assay text read “every 0.1 sec” for “every 1 sec”. The procedure, abridged:
as §4

The test system of series [26] is Cell membrane. Briefly: Induction of outer membrane permeabilization in gentamycin-colistin resistant Escherichia coli 288328 assessed as rate constant by measuring NPN uptake at 8 ug/ml […]. The conditions noted are these: dose 8.0 µg/ml.
Series [27] concerns Cell membrane. In words: Induction of inner membrane permeabilization in Escherichia coli ATCC 25922 assessed as rate constant by measuring PI uptake at 8 ug/ml […]. Conditions: dose 8.0 µg/ml.
Series [28] relates to Cell membrane. Briefly: Induction of inner membrane permeabilization in gentamycin-colistin resistant Escherichia coli 288328 assessed as rate constant by measuring PI uptake at 8 ug/ml […]. The conditions noted are these: dose 8.0 µg/ml.
The test system of series [29] is Enterococcus faecalis. In words: Antibacterial activity against Enterococcus faecalis ATCC 29212. Format: functional. The procedure, abridged:
as §1

The test system of series [30] is Staphylococcus aureus. In words: Antibacterial activity against Staphylococcus aureus ATCC 29213. Format: functional. The procedure, abridged:
as §2

Series [31] concerns Escherichia coli. Briefly: Antibacterial activity against Escherichia coli ATCC 25922. It is filed as functional. The procedure, abridged:
as §2

Series [32] concerns Pseudomonas aeruginosa. In words: microbe, parasite or virus in culture. The conditions noted are these: ATCC 27853.

Converted amounts (≈) assume the structure as drawn. The source made the active and inactive calls. No cut-off for these calls is given here.

Turning to “H-GIGKFLKKAKKFGKAFVKILKK-NH2 [PEXIGANAN]”, the figures for the MIC in the series with Enterococcus faecium [1], in the series on Staphylococcus aureus [2] and against Escherichia coli [3] were 64 µg/mL, 8 µg/mL and 16 µg/mL, respectively.
By HC50 is commonly meant the concentration giving 50% haemolysis. Read a low HC50 as stronger haemolysis. Turning to `CCCCCCCCNC(=O)CN(NC(=O)CCCCCCC)C(=O)CN.Cl`, the Stabilty result in [4], in [14] and in series [15] was “Stable” throughout. Further, the MIC in the series with Enterococcus faecalis [5] was found to be 32 µg/mL; in the series on Enterococcus faecium [6] it was 16 µg/mL; in the series with Staphylococcus aureus [7], 16 µg/mL; with Escherichia coli [8], 16 µg/mL; in the series with Pseudomonas aeruginosa [9], 32 µg/mL. Further, the 50% haemolytic concentration (HC50) at 1 h in series [10] was 131 µg/mL. The selectivity ratio in [11] and in series [12] was 8.2 in each case. Moreover, the outcome in the series with Staphylococcus aureus [13] was Active. Besides, the Retention_time in series [16] was determined as 17.8 min.
`CCCCCCCCCCCCNC(=O)CN(NC(=O)C(C)(C)C)C(=O)CN.Cl`: the MIC in the series with Enterococcus faecalis [5] worked out at 8 µg/mL; in the series on Enterococcus faecium [6], 8 µg/mL; in the series on Staphylococcus aureus [7], 4 µg/mL; in the series on Escherichia coli [8], 8 µg/mL; in the series with Pseudomonas aeruginosa [9] it was 16 µg/mL; with Staphylococcus aureus [17], 4 µg/mL. Moreover, the MIC in the series with Escherichia coli [18] stood at 8 µg/mL. This molecule also returned a concentration for 50% haemolysis (HC50) at 1 h in series [10] of 394 µg/mL. Besides, the selectivity ratio in series [11] worked out at 99; in [12] it was 49; in series [19], 99; in series [20], 49. The result in the series with Cell membrane [21], in the series on Cell membrane [22], in the series on Cell membrane [23], in the series with Cell membrane [24] and in the series with Staphylococcus aureus [13] was Active. In addition, the Activity is 0.25 min⁻¹ in the series with Cell membrane [25], 0.31 min⁻¹ in the series with Cell membrane [26], 0.22 min⁻¹ in the series with Cell membrane [27] and 0.24 min⁻¹ in the series with Cell membrane [28]. This molecule also displayed a Retention_time in series [16] of 19.8 min.
On to `CN(C)[C@@H]1C(O)=C(C(N)=O)C(=O)[C@@]2(O)C(O)=C3C(=O)c4c(O)cccc4[C@@](C)(O)[C@H]3C[C@@H]12` [TETRACYCLINE], for which the MIC was 8 µg/mL (≈ 18 µM) in the series on Enterococcus faecalis [29], 0.12 µg/mL (≈ 0.27 µM) in the series with Staphylococcus aureus [30], 0.5 µg/mL (≈ 1.13 µM) in the series with Escherichia coli [31] and 8 µg/mL (≈ 18 µM) in the series with Pseudomonas aeruginosa [32].
Take `CCCCCCCCCCCCNC(=O)CN(NC(=O)c1ccccc1)C(=O)CN.Cl`: the MIC with Enterococcus faecalis [5] worked out at 4 µg/mL; with Enterococcus faecium [6], 4 µg/mL; in the series on Staphylococcus aureus [7], 4 µg/mL; in the series with Escherichia coli [8], 4 µg/mL; in the series with Pseudomonas aeruginosa [9] it was 64 µg/mL; with Staphylococcus aureus [17] it was 4 µg/mL. The MIC in the series on Escherichia coli [18] is 4 µg/mL. The same molecule displayed an HC50 at 1 h in series [10] of 195 µg/mL. Moreover, the selectivity ratio in [11], in series [12], in series [19] and in series [20] was 49 in each case. The result in the series with Staphylococcus aureus [13] was Active. In series [16], this molecule gave a Retention_time of 19.7 min.

These data come from ChEMBL document CHEMBL4680184, “Simple amphiphilic α-hydrazido acids: Rational design, synthesis, and in vitro bioactivity profile of a novel class of potential antimicrobial compounds” (Eur J Med Chem, 2020).
